Results on 4 compounds are retold here after ChEMBL document CHEMBL4364350, “Use of a fluorescence assay to determine relative affinities of semisynthetic aminoglycosides to small RNAs representing bacterial and mitochondrial A sites” (Bioorg Med Chem, 2019).

Data set [1] can be described thus: Selectivity ratio of IC50 for anti-ribosomal activity against human-bacterial hybrid ribosome containing human mitochondrial ribosome A site harboring wild type 12s rRNA to IC50 for anti-ribosomal activity against bacterial 70S hybrid ribosomes.
Data set [2] deals with Escherichia coli. Put plainly: Binding affinity to 5'-fluorescein-tagged Escherichia coli ribosomal A site wt-bac duplex RNA assessed as conformational change in RNA by measuring decrease in fluorescence intensity incubated for 2 mins by fluorescence spectrophotometric analysis. Put shortly: (§1)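 The 5'-fluorescein-labelled strand was set to 1 μM in binding buffer (10 mM HEPES pH 7.4, 150 mM NaCl, 3 mM Na2EDTA). The complementary strand was annealed at 95 °C for 1 min, then cooled slowly overnight. Aminoglycoside was added in 12–15 aliquots of 2 μL, each followed by 2 min incubation. Excitation 490 nm; 520 nm emission was volume-corrected. Fraction bound was fitted to a quadratic equation for apparent Kd, from three independent trials.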

For data set [3], the system named is human mitochondrial ribosomal A site (wild type) RNA. Put plainly: Selectivity ratio of Kd for 5'-fluorescein-tagged human mitochondrial ribosomal A site wt-duplex RNA to Kd for 5'-fluorescein-tagged Escherichia coli ribosomal A site wt-bac duplex RNA. It is filed as toxicity.
The nature of data set [4]: Binding affinity to 5'-fluorescein-tagged bacterial ribosomal A site 27-nucleotide hairpin RNA construct by fluorescence analysis. Further details: species or system Bacteria.
The nature of data set [5]: Selectivity ratio of IC50 for anti-ribosomal activity against human-bacterial hybrid ribosome containing human mitochondrial ribosome A site harboring A1555G mutant 12s rRNA to IC50 for anti-ribosomal activity against bacterial 70S hybrid ribosomes.
Data set [6] is described as follows: Binding affinity to 5'-fluorescein-tagged human mitochondrial ribosomal A site wt-duplex RNA incubated for 2 mins by fluorescence spectrophotometric analysis. In a few lines:
as §1

A short description of data set [7]: Binding affinity to 5'-fluorescein-tagged Escherichia coli ribosomal A site wt-bac duplex RNA incubated for 2 mins by fluorescence spectrophotometric analysis. In a few lines:
as §1

Data set [8] can be described thus: Binding affinity to 5'-fluorescein-tagged human mitochondrial ribosome A site mutant duplex RNA incubated for 2 mins by fluorescence spectrophotometry analysis. In a few lines:
as §1

Data set [9] deals with human mitochondrial ribosome A site (mutant) RNA. Put plainly: Selectivity ratio of Kd for 5'-fluorescein-tagged human mitochondrial ribosome A site mutant duplex RNA to Kd for 5'-fluorescein-tagged Escherichia coli ribosomal A site wt-bac duplex RNA. Format: toxicity.
Data set [10] can be described thus: Anti-ribosomal activity against human-bacterial hybrid ribosome containing human mitochondrial ribosome A site harboring wild type 12s rRNA assessed as inhibition of cell-free translation by dual luciferase reporter assay.
For the next data set, the target named is Bacterial 70S ribosome. Put plainly: Anti-ribosomal activity against bacterial 70S hybrid ribosomes assessed as inhibition of cell-free translation incubated for 35 mins by dual luciferase reporter assay. Format: subcellular, Bacteria. For orientation: A reporter such as luciferase makes a cellular process visible.
Data set [11] concerns Escherichia coli. Put plainly: Antibacterial activity against Escherichia coli AG001 incubated for overnight by broth microdilution assay. Format: functional.
Data set [12] can be described thus: Anti-ribosomal activity against human-bacterial hybrid ribosome containing human mitochondrial ribosome A site harboring A1555G mutant 12s rRNA assessed as inhibition of cell-free translation by dual luciferase reporter assay.
Data set [13] has as its system Escherichia coli. In words: Potency index, ratio of paromomycin Kd to compound Kd for 5'-fluorescein-tagged Escherichia coli ribosomal A site wt-bac duplex RNA incubated for 2 mins by fluorescence spectrophotometric analysis.

By inhibition is commonly meant the change of the read-out against control, counted positive when it falls. For orientation: Kd means the constant that tells how readily two partners part at equilibrium. Low readings indicate a tighter complex, high ones a looser complex. In general, IC50 refers to the concentration that gives 50% inhibition. In general, MIC refers to the lowest concentration found to suppress growth. Read a low MIC as greater potency.

Structures are written as SMILES. In brackets after ≈: the same amount, converted by molar mass.

For the compound `NC[C@@H]1O[C@H](O[C@H]2[C@@H](O)[C@H](O[C@@H]3[C@@H](O)[C@H](N)C[C@H](N)[C@H]3O[C@H]3O[C@H](CN)[C@@H](O)[C@H](O)[C@H]3N)O[C@@H]2CO)[C@H](N)[C@@H](O)[C@@H]1O` [FRAMYCETIN], the results for the Ratio IC50 in [1] and in [5] were 200 and 20, respectively. The inhibition in the data set with Escherichia coli [2] was determined as 20%. Moreover, the selectivity ratio in [3] came out at 1100; in data set [9], 100. For the same compound, the Kd was 5 nM in [4], 1100 nM in [6], 1 nM in data set [7] and 100 nM in data set [8].

Take `CCO[C@H]1[C@H](O)[C@@H](N)[C@@H](O[C@H]2[C@H](O[C@@H]3O[C@H](CO)[C@@H](O[C@H]4O[C@@H](CN)[C@@H](O)[C@H](O)[C@H]4N)[C@H]3O)[C@@H](O)[C@H](N)C[C@@H]2N)O[C@@H]1CO`: the Ratio IC50 in data set [1] was 1210; in [5] it was 1500. The IC50 in data set [10] is 97 µg/mL (≈ 151 µM); on Bacterial 70S ribosome, 124 nM; in data set [12], 120 µg/mL (≈ 186 µM). Also, the selectivity ratio in [3] was 427; in [9] it was 287. This compound came in with an MIC in the data set with Escherichia coli [11] of 16 µg/mL (≈ 24.9 µM). The Kd in data set [6] is 12800 nM; in [7] it was 30 nM; in data set [8], 8600 nM.

Take `NC[C@@H]1O[C@H](O[C@H]2[C@@H](O)[C@H](O[C@@H]3[C@@H](O)[C@H](N)C[C@H](N)[C@H]3O[C@H]3O[C@H](CO)[C@@H](O)[C@H](O)[C@H]3N)O[C@@H]2CO)[C@H](N)[C@@H](O)[C@@H]1O` [PAROMOMYCIN]: the Ratio IC50 in [1] came to 1700; in [5] it was 200. In addition, the IC50 in [10] is 51 µg/mL (≈ 82.8 µM); in data set [12] it was 6 µg/mL (≈ 9.75 µM). Moreover, the selectivity ratio in [3] was 1300; in [9] it was 560. In the data set on Escherichia coli [11], this compound gave an MIC of 4 µg/mL (≈ 6.5 µM). Besides, the Kd in [6] was 6500 nM; in data set [7], 5 nM; in data set [8], 2800 nM.

Consider `CCC[C@H]1[C@H](O)[C@@H](N)[C@@H](O[C@H]2[C@H](O[C@@H]3O[C@H](CO)[C@@H](O[C@H]4O[C@@H](CN)[C@@H](O)[C@H](O)[C@H]4N)[C@H]3O)[C@@H](O)[C@H](N)C[C@@H]2N)O[C@@H]1CO`, for which the Ratio IC50 in data set [1] turned out to be 5570; in data set [5], 1730. Besides, the IC50 in [10] was 167 µg/mL (≈ 260 µM); on Bacterial 70S ribosome, 46.7 nM; in data set [12] it was 51 µg/mL (≈ 79.5 µM). Also, the figures for the selectivity ratio in data set [3] and in data set [9] were 13400 and 2900, respectively. The Ratio in the data set with Escherichia coli [13] worked out at 2.5. This compound also gave an MIC against Escherichia coli [11] of 2 µg/mL (≈ 3.12 µM). The Kd in data set [6] amounted to 26900 nM; in data set [7], 2 nM; in data set [8], 5800 nM.
